Compounds with a hit are over-represented: about 4.5% of the library has one in this group of screens.
RGS4 pot: potentiators or activators of RGS4; AID 463111; hit rate 0.92% among 310,000; HEK293 M3R/inducible RGS4, carbachol calcium flux Fluo4; active compounds read low; B-score at 10 µM;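 active means B-score of the integrated calcium signal more than 4 SD below the library mean, with starting fluorescence not abnormally high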;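 further: negative B-score means reduced calcium response which marks RGS4 activation or potentiation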
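System – HEK293 FlpIn-TREx cells, stable M3R, doxycycline-inducible RGS4 · Reagent – ECmax carbachol challenge · Times – compound preincubation 20 min at room temperature before agonist · Technique – Fluo4 fluorescence kinetic imaging of calcium · Measure – B score of integrated Fluo4 ratio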
PHOSPHO1 block: blocks human PHOSPHO1 phosphatase activity | AID 1565 | inhibition, % at 13.3 µM | recombinant PHOSPHO1, absorbance phosphatase assay | hit rate 1.1% among 290,000 | Q8TCT1; in the data active means inhibition above about 60%
Target sequence (Q8TCT1 whole entry, looked up): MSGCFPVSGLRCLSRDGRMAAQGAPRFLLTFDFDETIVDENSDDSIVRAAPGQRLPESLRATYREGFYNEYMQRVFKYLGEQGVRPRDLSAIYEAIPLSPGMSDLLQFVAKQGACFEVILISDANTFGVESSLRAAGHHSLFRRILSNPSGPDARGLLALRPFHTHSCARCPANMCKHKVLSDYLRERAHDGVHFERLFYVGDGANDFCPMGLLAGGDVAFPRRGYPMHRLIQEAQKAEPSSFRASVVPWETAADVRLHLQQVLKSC
MrgX1 ag: agonists of human MrgX1 receptor; B-score at 10 µM; hit rate 0.44% among 310,000; MrgX1-HEK293 cells, Fluo-4 calcium fluorescence, agonist mode; active compounds read high;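 active means calcium response B-score plate-corrected fluorescence ratio at least 3 library SD, with starting fluorescence B-score inside 5 SD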
Target sequence (Q96LB2 whole entry, looked up): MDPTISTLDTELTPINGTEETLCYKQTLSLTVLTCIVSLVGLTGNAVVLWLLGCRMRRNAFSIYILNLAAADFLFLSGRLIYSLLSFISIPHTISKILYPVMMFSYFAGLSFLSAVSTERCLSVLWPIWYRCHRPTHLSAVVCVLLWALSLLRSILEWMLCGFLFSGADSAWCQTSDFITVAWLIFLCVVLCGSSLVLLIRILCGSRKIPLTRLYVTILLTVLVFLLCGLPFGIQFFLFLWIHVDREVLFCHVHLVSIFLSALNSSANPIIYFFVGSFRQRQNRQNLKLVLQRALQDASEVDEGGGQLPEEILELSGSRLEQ
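Assay system: stable human MrgX1 HEK293 cell line. Quantity: 15,000 cells per well. Schedule: cells plated overnight, dye loaded 0.5 h 37 °C, 0.5 h room temperature. Detection: Fluo-4 NW calcium-flux fluorescence, kinetic read. Read-out basis: peak-minus-minimum fluorescence over baseline, converted to B scores. Control set: positive and negative control wells on each plate.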
RGS4 inh: human RGS4 inhibition | P49798 | HEK293 M3R/RGS4 inducible, Fluo-4 calcium flux; active compounds read high; triggered by carbachol at its EC20 | B-score at 10 µM | hit rate 0.45% among 310,000 | AID 463165;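 active means B-score, a plate-corrected calcium signal, over three deviations above library mean, with baseline fluorescence within five deviations of library mean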;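 further: RGS4 expression induced by doxycycline in cells with stable M3 receptor; B-score is computed from the integrated fluorescence ratio over baseline after carbachol; higher B-score means a larger calcium signal and so more RGS4 inhibition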
Target sequence (P49798 whole entry, looked up): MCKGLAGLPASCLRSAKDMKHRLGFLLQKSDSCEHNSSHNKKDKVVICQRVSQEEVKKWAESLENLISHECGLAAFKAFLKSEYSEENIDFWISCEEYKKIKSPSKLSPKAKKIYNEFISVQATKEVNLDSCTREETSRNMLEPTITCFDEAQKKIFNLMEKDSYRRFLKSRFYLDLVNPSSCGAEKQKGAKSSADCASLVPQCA
MrgX1 allo act: allosterically activates human MrgX1 receptor signaling; MrgX1-HEK293, Fluo-4 calcium flux, FDSS; active compounds read high; B-score at 10 µM; hit rate 0.63% among 310,000; AID 588675;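 active means plate-corrected calcium response at least 3 library SD above typical, normal starting fluorescence, not activating the receptor alone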;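 further: compound read alongside a low EC10 to EC30 dose of BAM8-22 agonist; peak minus trough fluorescence over baseline measured at the second addition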
MrgX1 antagonist: blocks BAM8-22 activation of human MrgX1 receptor | B-score at 10 µM | Q96LB2 | hit rate 1.3% among 310,000 | MRGX1-HEK293 calcium flux, Fluo-4, BAM8-22 antagonism; active compounds read low;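 active means calcium-response B-score plate-corrected more than 3 library SD below zero, starting fluorescence within 5 deviations, no agonist response on first addition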;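 further: peak minus trough fluorescence over baseline after final BAM8-22 challenge near maximal dose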
RGS4 act valid: confirmation of RGS4 activators | HEK293 M3R/RGS4 inducible, carbachol calcium flux Fluo4 | hit rate 89% among 1,100 | inhibition, % at 10 µM | shares compounds with RGS4 pot;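 active means inhibition above 3 SD of the buffer control wells, cut at about 41% in these data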;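 further: signal is the integrated peak-minus-minimum Fluo4 fluorescence over baseline ratio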
RGS4 act ctr: RGS4 activator counter-screen hit in non-induced cells. hit rate 82% among 1,100. shares compounds with RGS4 pot. HEK293 M3R non-induced RGS4, Fluo4 calcium flux; after carbachol challenge at its EC90. inhibition, % at 10 µM;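 active means inhibition exceeding 3 SD of buffer-only control wells, cut at about 26% in these data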;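 further: percent drop in integrated peak-minus-baseline over baseline Fluo4 ratio after carbachol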
MrgX1 ag reconf: confirmation of human MrgX1 receptor agonists; shares compounds with MrgX1 ag; MrgX1-HEK293, Fluo-4 calcium fluorescence, FDSS; activation, % at 10 µM; hit rate 78% among 600;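 active means calcium signal rise, corrected for plate position, at least 3 library SD high, with starting brightness within 5 such deviations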
MrgX1 allo conf: confirmation of human MrgX1 receptor positive allosteric modulators; shares compounds with MrgX1 allo act; MrgX1-HEK293, Fluo-4 calcium fluorescence, FDSS; activation (ratio percentage), % at 10 µM; hit rate 13% among 1,200;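 active means ratio at least 3 SD above the weak peptide control, stable starting fluorescence, no direct agonism earlier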;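 further: compound followed by low BAM8-22 agonist challenge near EC20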
MrgX1 ant reconf: human MrgX1 receptor antagonism, re-confirmation screen | shares compounds with MrgX1 antagonist | remaining BAM8-22 calcium response % of control (active compounds read low), % at 10 µM | hit rate 19% among 2,300 | MrgX1-HEK293, BAM8-22 calcium flux, Fluo-4; active compounds read low;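 active means remaining agonist calcium response no higher than 100% minus 3 SD of agonist-only control wells, with starting fluorescence near control levels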;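 further: agonist BAM8-22 given at a near maximal EC90 to ECmax level; peak minus minimum fluorescence divided by baseline after agonist addition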
HEK293 Ca flux: counter-screen for MrgX1 antagonists: effect in parental HEK293 cells; AID 624111; hit rate 2% among 4,000; Fluo-4 calcium fluorescence, FDSS; fluorescence ratio F(max-min)/F0 at 10 µM; shares compounds with MrgX1 antagonist;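 active means duplicate-averaged calcium fluorescence ratio at least three times the standard deviation of buffer wells, a nonspecific response in parental cells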
HEK293 Ca counter: activity in parental HEK293 cells without MrgX1. shares compounds with MrgX1 antagonist. parental HEK293 calcium flux, Fluo-4 fluorescence ratio; active compounds read high. fluorescence ratio F(max-min)/F0 at 10 µM. hit rate 0.4% among 4,000;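 active means calcium fluorescence ratio, averaged over duplicates, at least 3 SD of the buffer-well ratio, meaning a nonspecific response in receptor-free cells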;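 further: untransfected parental HEK293 lacking MrgX1 used as counterscreen for MrgX1 allosteric activators; fluorescence change taken during the second addition on a kinetic imager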
HEK293 Ca cntr2: MrgX1 activator counter-screen hit in parental HEK293 cells. fluorescence ratio F(max-min)/F0 at 10 µM. Fluo-4 calcium fluorescence (FDSS); active compounds read high. shares compounds with MrgX1 antagonist. hit rate 8.7% among 4,000;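 active means calcium fluorescence ratio at least three times the spread of buffer wells, meaning a non-specific response in parental cells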
Numbers stand for hits; - = inactive; . = no result given.

SMILES	RGS4 pot	PHOSPHO1 block	MrgX1 ag	RGS4 inh	MrgX1 allo act	MrgX1 antagonist	RGS4 act valid	RGS4 act ctr	MrgX1 ant reconf	HEK293 Ca flux	HEK293 Ca counter	HEK293 Ca cntr2	others
COc1cccc(-c2ccc(NC(=O)C3CCCN(Cc4cnc(C)s4)C3)cc2)c1 (stereo not drawn)	-	-	-	-	-	-	.	.	.	.	.	.
Cc1cccc(NC(=O)c2ccc(S(=O)(=O)N(C)C)cc2)c1	-	-	-	-	-	-	.	.	.	.	.	.
Cc1cccc(NC(=O)N2CCCC(CNC(=O)c3ccccc3Cl)C2)c1C (stereo not drawn)	-	-	-	-	-	-	.	.	.	.	.	.
COc1cccc(N2CCN(c3ncnc4c3[nH]c3ccccc34)CC2C)c1 (stereo not drawn)	-9	-	-	-	-	-15	94	83	4.6%	-	-	-
CN(c1ccccc1)c1nccc(=O)[nH]1	-	.	-	-	-	-	.	.	.	.	.	.
O=C(NNC(=S)Nc1ccc(Br)cc1Cl)c1ccncc1	-	-	-	-	-	-	.	.	.	.	.	.
CN(Cc1ccccc1)c1nc2c(c(=O)n(C)c(=O)n2C)n1CCCc1ccccc1	-8.5	-	-	-	8.9	-	75	84	.	-	-	-	MrgX1 allo conf=-
COc1cccc(/C=C/C(=O)OCC(=O)Nc2ccc(Cl)c(S(=O)(=O)N(C)C)c2)c1OC	-	-	-	-	-	-	.	.	.	.	.	.
CC(C)NS(=O)(=O)c1ccc(OCC(=O)N2CCc3ccccc3C2)cc1	-	-	-	-	-	-	.	.	.	.	.	.
Cc1cc(N2CCCCC2)nc2ccc(NC(=O)c3ccc(Br)o3)cc12	-7.7	-	-	-	-	-6.9	72	84	-	-	-	-
CS(=O)(=O)c1sc(C#N)c2c1C(=O)CC(c1ccccc1)C2 (stereo not drawn)	-9	-	37	-	-	-	53	-	.	-	-	53	MrgX1 ag reconf=257%
COc1cccc(-c2csc(N3CCN(C(=O)Nc4ccc(Cl)cc4)CC3)n2)c1	-8.4	64	-	-	-	-6.1	87	56	75%	-	-	-
COc1ccccc1N(Cc1cc(=O)[nH]c2ccccc12)C(=O)c1ccc([N+](=O)[O-])cc1	-	-	-	-	-	-	.	.	.	.	.	.
COc1ccc(Nc2nnc(-c3ccc(O)cc3)c3ccccc23)cc1	-9.3	-	-	-	-	-8.4	82	43	-	-	54	-
Cc1cc(=O)[nH]c2ccccc12	-	-	-	-	-	-	.	.	.	.	.	.
CNS(=O)(=O)c1cccc(C(=O)OCc2cc(=O)oc3c(C)c(O)ccc23)c1	-8.2	-	-	-	-	-9.4	85	70	54%	-	-	-
CCCCc1ccc(N/C(N)=N/c2nc(C)cc(C)n2)cc1	-9.6	-	87	-	-	-	38	84	.	-	-	113	MrgX1 ag reconf=511%
O=C(NC(=S)N1CCOCC1)c1cc2ccccc2o1	-	-	-	-	-	-	.	.	.	.	.	.
CCN(CC)CCOC(=O)c1c(C)oc2ccc(OC)cc12	-7.8	-	-	-	-	-5.2	67	84	-	-	-	-
O=S(=O)(Nc1cc2nc3ccccc3nc2n1Cc1ccccc1)c1ccc(Cl)cc1	-14	-	45	-	-	-	94	88	.	0.037	-	-	MrgX1 ag reconf=-
COc1ccc(CNC(=S)NC(C)CCc2ccccc2)cc1 (stereo not drawn)	-	-	-	-	-	-	.	.	.	.	.	.
Cc1ccc(C(=O)N2N=C(CC(C)C)CC2(O)C(F)(F)F)o1 (stereo not drawn)	-	-	-	-	-	-	.	.	.	.	.	.
Cc1ccc(O)c(C(=O)c2cnc3c(c2)COc2ccccc2-3)c1	-9.3	-	-	-	-	-10	86	88	-	-	-	-
Cc1cc(-c2cccs2)c2c(N)c(C(=O)c3ccc4c(c3)OCO4)sc2n1	-7.9	-	-	-	-	-8.3	93	96	-	0.65	-	-
CCOC(=O)c1cnc(Nc2nc3ccccc3o2)nc1C	-	-	-	-	-	-	.	.	.	.	.	.
SMILES	RGS4 pot	PHOSPHO1 block	MrgX1 ag	RGS4 inh	MrgX1 allo act	MrgX1 antagonist	RGS4 act valid	RGS4 act ctr	MrgX1 ant reconf	HEK293 Ca flux	HEK293 Ca counter	HEK293 Ca cntr2	others
COC(=O)c1sc(-c2ccc(C(C)(C)C)cc2)cc1NC(=O)CSCC(=O)O	-7.7	-	-	-	-	-5.3	75	84	-	-	-	-
CSc1ccc(CNC(=O)C(C)n2nc(C)c3c(C)n(-c4ccccc4)nc3c2=O)cc1 (stereo not drawn)	-	-	-	-	-	-	.	.	.	.	.	.
CC(C)C(=O)Nc1nnc(SCC(=O)NC2CCCC2)s1	-	-	-	-	-	-	.	.	.	.	.	.
CCOC(=O)c1cnc2c(C)cccc2c1NCc1ccco1	-12	-	-	-	7.6	-	92	94	.	-	-	-	MrgX1 allo conf=-
Cc1ccc(OCc2ccc(C(=O)N3CCCC3)o2)cc1C	-7.9	-	-	-	-	-5.3	73	84	73%	-	-	-
CCc1ccc(OCCn2cccn2)cc1	-	-	-	-	-	-	.	.	.	.	.	.
CCOC(=O)C1=C(Cc2ccc(F)cc2)C(=O)c2ccccc2C1=O	-9.1	-	108	-	-	-	89	46	.	-	-	54	MrgX1 ag reconf=163%
CC(NC(=O)Cc1ccc(NC2=NC3CS(=O)(=O)CC3S2)cc1)c1ccccc1 (stereo not drawn)	-	-	-	-	-	-	.	.	.	.	.	.
